Screens from PubChem.
HSF1 activator = increases HSF-1 driven luciferase reporter signal | activation, % at 9 µM | NIH3T3-HGL HSF-1 luciferase reporter, MG132, 8 h; 100% = twice DMSO control signal | 300,000 compounds, 1.7% hits;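 active means mean replicate activation of at least 50% with a set share of replicates each reaching 50%; inconclusive means only one of those two conditions met; inactive means mean below 50% and too few replicates reaching it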;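 further: 0% = median of the neutral control wells and 100% = twice that signal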
FID counter = fluorescent intercalator displacement, NS3 helicase counter-screen | DNA fluorescent intercalator displacement, fluorescence | inhibition, % at 7.9 µM | 290,000 compounds, 0.17% hits; in the data active means inhibition above about 37%;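 further: 0% = vehicle and 100% = reference compound; higher means more ethidium bromide displaced from hairpin DNA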
core dimer inh = blocks dimerization of HCV core protein. TR-FRET GST/Flag-core106 dimerization, 1536-well. inhibition, % at 5 µM. AID 1899. 300,000 compounds, 0.33% hits;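 active means inhibition above the mean of all tested compounds plus 3 SD, set per screening campaign, cut at about 45% in these data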
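Material: GST/Flag-tagged HCV core106 proteins. Incubation: 4 h, 22.5 °C incubation. Read-out basis: inhibition (%) from 671 over 617 nm ratio. Measured by: TR-FRET, excitation 340 nm, emission 617 and 671 nm.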
NS3 helicase inh = blocks Hepatitis C virus NS3 helicase unwinding; inhibition, % at 10.9 µM; 290,000 compounds, 0.56% hits; NS3 helicase DNA unwinding, Cy5 molecular beacon fluorescence;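 active means inhibition above the mean of all tested compounds plus 3 SD, set per campaign, cut at about 35% in these data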;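 further: 0% = DMSO wells and 100% = thioflavine S control wells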
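System: Hepatitis C virus NS3 helicase domain fragment enzyme | Reagent: Annealed dual-labelled DNA beacon duplex, ATP-started | Compound dosing: 10.9 µM single point, 0.8% DMSO | Incubation: 1 h reaction at 25 °C, ATP-initiated | Technique: Cy5 fluorescence | Evaluation: Percent inhibition from t60/t0 fluorescence ratio | Benchmarks: Low DMSO, high thioflavine S at 110 µM | Replication: Singlicate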
HSF1 inh = HSF1 inhibition. NIH3T3-HGL HSE-luciferase, MG132-induced, luminescence 8 h; stronger effect = lower value. activity change, negative = inhibition, % at 7.5 µM (by protocol). 300,000 compounds, 0.77% hits. AID 2098;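 active means more than half of replicate wells show activity change below -50%, luminescence cut by over half; inconclusive means some wells, but at most half, below -50%; inactive means no replicate well below -50%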;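 further: luciferase reports HSF-1 transcriptional activity via heat shock element; 0% = median of DMSO wells and -100% = zero luminescence signal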
HSP90 inh = blocks HSP90-mediated luciferase refolding in reticulocyte lysate | Rabbit reticulocyte lysate, luciferase refolding luminescence, 3 h | 290,000 compounds, 0.91% hits | AID 1789 | inhibition, % at 5.6 µM;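 active means inhibition above the screen-wide mean plus 3 SD, computed separately per campaign, cut at about 16% in these data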;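 further: 0% = DMSO wells and 100% = 60 µM geldanamycin wells; inhibitors lower the luminescence because luciferase stays unfolded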
The depositor's hits bear a star; ? = inconclusive; · = not tested or not shown. This is a sample that favours compounds with a hit; in the whole collection about 3.9% have one here.

SMILES	HSF1 activator	FID counter	core dimer inh	NS3 helicase inh	HSF1 inh	HSP90 inh
COc1ccc(CC(C#N)(CO)c2nc3ccccc3[nH]2)cc1 (centres undefined)	3	6	1	2	6	-3
CN(C)c1ccc(C(=O)/C=C/c2cccnc2)cc1	52*	-14	-3	-7	22	-3
O=C(Nc1ccccc1N1CCOCC1)c1cc(-c2ccncc2)nc2ccccc12	-2	-25	10	-7	-11	-3
O=C(Nc1ccc2c(c1)OCO2)C1CCCCN1S(=O)(=O)c1ccc(F)cc1 (centres undefined)	16	-14	2	2	0	-1
CCOC(=O)c1c(S(=O)(=O)Nc2ccc(F)cc2Cl)c(C)n(C)c1C	11	-29	1	-7	4	-6
CCn1c(-c2ccccc2O)n[nH]c1=S	28	-2	-6	5	13	1
CCOC(=O)c1ccc(CNC(=O)C2CCC(=O)N(Cc3cccc(OC)c3)C2)o1 (centres undefined)	-5	-24	-5	10	-3	2
CCN(Cc1ccccc1)S(=O)(=O)c1ccc(F)cc1	-67	-10	1	-8	-62*	0
COc1ccc(CCNC(=O)CSc2ccc(-c3ccco3)nn2)cc1	-76	-15	-1	1	-69*	-1
Nc1ccc(C23CC4CC(CC(O)(C4)C2)C3)cc1	-80	-1	0	4	-78*	5
Clc1ccc(OCc2cc(-c3ccccc3)no2)c(Cl)c1	-23	2	0	10	-7	16
CC(=O)NC1=C(NC2CCS(=O)(=O)C2)C(=O)c2ccccc2C1=O (centres undefined)	27	0	-7	-2	12	1
COc1ccc(NC(=O)c2cc(-c3ccco3)nc3ccccc23)cc1	21	·	13	·	3	·
CCOc1cc(OCC)cc(C(=O)Nc2cccnc2)c1	59*	-11	-1	-1	18	0
Cn1nc(C(F)(F)F)c(-c2ccccc2)c1NC(=O)c1nccnc1C(=O)O	-16	1	0	14	-3	-10
Cc1ccc(CN2C(=O)CSc3ccc(C(=O)NCCN4CCOCC4)cc32)cc1	14	43*	0	-24	8	6
OCc1nc2ccccc2n1CCOc1ccccc1	-9	·	-6	·	-4	·
Cc1cccc(NC(=O)CSc2nc3c([nH]c4ccccc43)c(=O)n2C)c1	0	-2	11	6	6	-1
Cc1ccc(OCC(=O)Nc2ccc3c(c2)OCCO3)cc1C	-59	-19	1	7	-63*	8
COc1ccc(/C=N/NC(=S)Nc2cccc(C(=O)O)c2)cc1	-30	-10	2	-5	-28	10
CC12/C(=N/O)C3C4CC5C3/C(=N/O)C1C5C42 (centres undefined)	6	1	-3	-3	2	3
COc1cccc(Cn2cccc(NC(=O)Nc3ccccc3C)c2=O)c1	-1	-25	1	-3	8	1
COc1ccc(-c2nc(CNS(=O)(=O)c3ccc(OC)c(OC)c3)cs2)cc1	-70	-14	3	5	-63*	1
CCOC(=O)/C(=C\c1cccnc1)C(=O)c1cc(C(C)=O)c(Nc2ccccc2)s1	-94	-21	9	-5	-93*	2
CCOC(=O)c1oc2ccc(S(=O)(=O)n3nc(-c4ccc(OC)cc4)cc3N)cc2c1C	2	-1	47*	-2	-1	-3
SMILES	HSF1 activator	FID counter	core dimer inh	NS3 helicase inh	HSF1 inh	HSP90 inh
CCSc1ccc(C(=O)Nc2ccc(Br)cn2)cc1[N+](=O)[O-]	-1	5	2	-16	-5	1
O=C(CS(=O)(=O)c1cn(Cc2ccc(Cl)cc2)c2ccccc12)N1CCCC1	33	-35	16	-10	12	0
CN(C)c1ccc(/C=C/C=N/Nc2nc(N3CCOCC3)nc(N3CCOCC3)n2)cc1	79*	-32	-14	0	57	-2
Cc1nc2sc3c(c2c(=O)[nH]1)CCC3	3	0	-3	10	2	-1
CC1CC1C(=O)Nc1nc2ccc(Cl)cc2s1 (centres undefined)	61*	·	-3	·	44	·
CCOc1ccc(NC(=S)Nc2ccc(OCC)cc2)cc1	-23	-4	-6	-5	-18	1
O=C(NC1CCCC1)C(c1ccccc1)N(Cc1cccnc1)C(=O)Cc1cccs1 (centres undefined)	55*	-15	-1	-3	17	0
Cc1cc2cc(CCNC(=O)C(=O)c3c[nH]c4ccccc34)c(=O)[nH]c2cc1C	-65	-9	-3	-19	-63*	4
COc1ccc(/C=C(\C#N)C(=O)Nc2cc(C)c(Cl)cc2OC)cc1O	-74	-1	7	18	-64*	5
c1ccc(OCc2nn3c(-c4n[nH]c5c4CCC5)nnc3s2)cc1	-9	·	47*	·	-3	·
CCCCn1c(NS(=O)(=O)c2ccccc2)c(S(=O)(=O)c2ccc(C)cc2)c2nc3ccccc3nc21	31	-5	36	13	0	16*
Cc1cc(Cl)cc(Br)c1OCCCN1C(=O)NC(C)(C)C1=O	75*	-19	-1	-6	32	-7
C=CCOC(=O)/C(=C/c1cccc2ccccc12)NC(=O)c1ccccc1	72*	-25	-1	-7	54	-8
CCOc1ccc(NC(=O)CN(C)CC(=O)Nc2ccc(Br)cc2F)cc1OCC	7	-27	-5	-8	0	-1
Cc1cc2c(cc1C)C(c1cccc([N+](=O)[O-])c1)CC(=O)N2 (centres undefined)	63*	-13	-6	-7	33	-1
Cc1ccc(-c2noc(-c3ccccc3C(=O)NCc3ccco3)n2)cc1	10	-27	-7	-2	7	-2
O=C(C#Cc1ccccc1)Nc1ccccc1F	106*	3	-7	1	58	8
Cc1ccc(N2C(=O)C3C4C=CC(CNC(=S)Nc5ccc(F)cc5)(O4)C3C2=O)cc1 (centres undefined)	21	0	0	8	25	2
COCCn1c(CCC(=O)O)nc2c1c(=O)[nH]c(=O)n2CC(C)C	2	2	3	-2	2	0
CCc1ccc(OCC(=O)N/N=C\c2ccco2)c([N+](=O)[O-])c1	3	-7	54*	14	15	-3
COc1ccc(C(=O)Nc2oc(-c3ccccc3)c(-c3ccccc3)c2C#N)cc1	1	3	47*	-3	8	-1
Cc1ccccc1C1CCCN(C(=O)c2cc(COc3c(F)cccc3F)on2)C1 (centres undefined)	3	-21	7	-4	0	3
